{"source": "ChEMBL document CHEMBL1158052", "about": "“Tripfordines A-C, sesquiterpene pyridine alkaloids from Tripterygium wilfordii, and structure anti-HIV activity relationships of Tripterygium alkaloids” (J Nat Prod, 2006)", "key": {"[1]": {"test": "Therapeutic index, ratio of IC50 for human H9 lymphocytes to EC50 for HIV1", "conditions": "HIV-1, read-out: Ratio IC50/EC50", "how_it_was_run": "(§1)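 EC50 is the sample concentration that suppresses HIV replication by 50%. Cytotoxic IC50 is the concentration toxic to 50% of mock-infected cells. Therapeutic index is IC50 divided by EC50.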"}, "[2]": {"tested_on": "Human immunodeficiency virus 1", "test": "Antiviral activity against HIV1 infected human H9 lymphocytes assessed as suppression of viral replication", "assay_type": "functional, organism-based", "how_it_was_run": "as §1"}, "A549": {"tested_on": "A549", "test": "Cytotoxicity against human A549 cells", "assay_type": "functional, cell-based"}, "[3]": {"test": "Cytotoxicity against human AR751 cells", "assay_type": "functional, cell-based"}, "A-431": {"tested_on": "A-431", "test": "Cytotoxicity against human A431 cells", "assay_type": "functional, cell-based"}, "HCT-8": {"tested_on": "HCT-8", "test": "Cytotoxicity against human HCT8 cells", "assay_type": "functional, cell-based"}, "LNCaP": {"tested_on": "LNCaP", "test": "Cytotoxicity against human LNCAP cells", "assay_type": "functional, cell-based"}, "PC-3": {"tested_on": "PC-3", "test": "Cytotoxicity against human PC-3 cells", "assay_type": "functional, cell-based"}, "H9": {"tested_on": "H9", "test": "Cytotoxicity against mock-infected human H9 lymphocytes", "assay_type": "cell-based", "how_it_was_run": "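Mock-infected cells, run alongside the HIV replication suppression assay, were exposed to test sample. IC50 was taken as the concentration toxic to 50% of the mock-infected cells.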"}}, "note": "Calls of active or inactive are those of the source. The calls are words filed in the database; no cut-off is given here.", "data": [{"smiles": "CC(=O)OC[C@]12[C@H](OC(C)=O)[C@H](OC(C)=O)[C@@H]3[C@@H](OC(C)=O)[C@@]14O[C@@]3(C)COC(=O)c1cccnc1CCC(C)(O)C(=O)O[C@@H]([C@H](OC(=O)c1ccccc1)[C@@H]2OC(C)=O)[C@]4(C)O", "note": "(some centres undefined) [WILFORDINE]", "values": [{"measurement": "selectivity ratio", "setting": "[1]", "result": "> 200"}, {"measurement": "EC50", "setting": "[2]", "result": "< 0.1", "unit": "µg/mL"}]}, {"smiles": "CC(=O)OC[C@]12[C@H](OC(C)=O)[C@H](OC(C)=O)[C@@H]3[C@@H](OC(C)=O)[C@@]14O[C@@]3(C)COC(=O)c1cccnc1CCC(C)(O)C(=O)O[C@@H]([C@H](OC(=O)c1ccco1)[C@@H]2OC(C)=O)[C@]4(C)O", "note": "(some centres undefined) [WILFORTRINE]", "values": [{"measurement": "selectivity ratio", "setting": "[1]", "result": "> 1000"}, {"measurement": "EC50", "setting": "[2]", "result": "< 0.1", "unit": "µg/mL"}]}, {"smiles": "CC(=O)OC[C@]12[C@H](OC(C)=O)[C@H](OC(C)=O)[C@@H]3[C@@H](O)[C@@]14O[C@@]3(C)COC(=O)c1cccnc1C(C)C(C)C(=O)O[C@@H]([C@H](OC(C)=O)[C@@H]2OC(C)=O)[C@]4(C)O", "note": "(some centres undefined) [NEOEUONYMINE]", "values": [{"measurement": "selectivity ratio", "setting": "[1]", "result": "> 113"}, {"measurement": "EC50", "setting": "[2]", "result": 0.88, "unit": "µg/mL"}]}, {"smiles": "CC(=O)O[C@@H]1[C@H](OC(C)=O)[C@@]2(COC(=O)c3ccco3)[C@H](OC(C)=O)C(=O)[C@@H]3[C@@H](OC(C)=O)[C@@]24O[C@@]3(C)COC(=O)c2cccnc2C(C)C(C)C(=O)O[C@@H]1[C@]4(C)O", "note": "(some centres undefined) [HYPONINE B]", "values": [{"measurement": "selectivity ratio", "setting": "[1]", "result": "> 1000"}, {"measurement": "EC50", "setting": "[2]", "result": 0.1, "unit": "µg/mL"}]}, {"smiles": "CC(=O)OC[C@]12[C@H](OC(C)=O)[C@H](OC(C)=O)[C@@H]3[C@@H](OC(C)=O)[C@@]14O[C@@]3(C)COC(=O)c1cccnc1CCC(C)(O)C(=O)O[C@@H]([C@H](O)[C@@H]2OC(C)=O)[C@@]4(C)O", "note": "(some centres undefined) [TRIPFORDINE A]", "values": [{"measurement": "IC50", "setting": "A549", "result": "> 4", "unit": "µg/mL"}, {"measurement": "IC50", "setting": "[3]", "result": "> 4", "unit": "µg/mL"}, {"measurement": "IC50", "setting": "A-431", "result": "> 4", "unit": "µg/mL"}, {"measurement": "IC50", "setting": "HCT-8", "result": "> 4", "unit": "µg/mL"}, {"measurement": "IC50", "setting": "LNCaP", "result": "> 4", "unit": "µg/mL"}, {"measurement": "IC50", "setting": "PC-3", "result": "> 4", "unit": "µg/mL"}, {"measurement": "selectivity ratio", "setting": "[1]", "result": 1.9}, {"measurement": "IC50", "setting": "H9", "result": "> 25", "unit": "µg/mL"}, {"measurement": "EC50", "setting": "[2]", "result": 13.4, "unit": "µg/mL"}]}, {"smiles": "CC(=O)OC[C@]12[C@H](OC(C)=O)[C@H](OC(C)=O)[C@@H]3[C@@H](OC(C)=O)[C@@]14O[C@@]3(C)COC(=O)c1cccnc1C(C)C(C)C(=O)O[C@@H]([C@H](OC(C)=O)[C@@H]2OC(C)=O)[C@]4(C)O", "note": "(some centres undefined) [EUONYMINE]", "values": [{"measurement": "EC50", "setting": "[2]", "result": 0.2, "unit": "µg/mL"}]}, {"smiles": "CC(=O)O[C@@H]1[C@@H]2[C@@H](OC(C)=O)[C@@]34O[C@@]2(C)COC(=O)c2cnccc2C(C)C(C)(O)C(=O)O[C@@H]([C@H](OC(C)=O)[C@H](OC(C)=O)[C@@]3(COC(=O)c2ccco2)[C@@H]1OC(C)=O)[C@]4(C)O", "note": "(some centres undefined) [HYPOGLAUNINE A]", "values": [{"measurement": "selectivity ratio", "setting": "[1]", "result": "> 769"}]}, {"smiles": "CC(=O)OC[C@]12[C@H](OC(C)=O)[C@H](OC(C)=O)[C@@H]3[C@@H](OC(C)=O)[C@@]14O[C@@]3(C)COC(=O)c1cnccc1C(C)C(C)(O)C(=O)O[C@@H]([C@H](OC(=O)c1ccco1)[C@@H]2OC(C)=O)[C@]4(C)O", "note": "(some centres undefined) [HYPOGLAUNINE B]", "values": [{"measurement": "selectivity ratio", "setting": "[1]", "result": "> 1000"}, {"measurement": "EC50", "setting": "[2]", "result": 0.1, "unit": "µg/mL"}]}, {"smiles": "CC(=O)OC[C@]12[C@H](OC(C)=O)[C@H](OC(C)=O)[C@@H]3[C@@H](OC(C)=O)[C@@]14O[C@@]3(C)COC(=O)c1cccnc1C(C)C(C)C(=O)O[C@@H]([C@H](OC(=O)c1ccccc1)[C@@H]2OC(C)=O)[C@@]4(C)O", "note": "(some centres undefined) [FORRESTINE]", "values": [{"measurement": "selectivity ratio", "setting": "[1]", "result": "> 208"}]}, {"smiles": "COC(=O)C[C@@H]1C(=O)CC[C@H](C)C(=O)O[C@@H]2[C@@H]3[C@@H](OC(C)=O)[C@@]45O[C@@]3(C)COC(=O)c3cnccc3[C@@H](C)[C@@H](O)C(=O)O[C@@H]([C@H](OC(C)=O)[C@H](OC(C)=O)[C@@]4(COC1=O)[C@@H]2OC(C)=O)[C@]5(C)O", "note": "[TRIPTONINE B]", "values": [{"measurement": "selectivity ratio", "setting": "[1]", "result": "> 1000"}, {"measurement": "EC50", "setting": "[2]", "result": "< 0.1", "unit": "µg/mL"}]}, {"smiles": "CC(=O)OC[C@]12[C@H](OC(C)=O)[C@H](OC(C)=O)[C@@H]3[C@@H](OC(C)=O)[C@@]14O[C@@]3(C)COC(=O)c1cccnc1CCC(C)C(=O)O[C@@H]([C@H](OC(=O)c1ccccc1)[C@@H]2OC(C)=O)[C@]4(C)O", "note": "(some centres undefined)", "values": [{"measurement": "Activity", "setting": "[2]", "result": "inactive"}]}, {"smiles": "CC(=O)O[C@@H]1[C@@H]2[C@@H](OC(C)=O)[C@@]34O[C@@]2(C)COC(=O)c2cnccc2C(C)C(C)C(=O)O[C@@H]([C@H](OC(C)=O)[C@H](OC(C)=O)[C@@]3(COC(=O)c2ccco2)[C@@H]1OC(C)=O)[C@]4(C)O", "note": "(some centres undefined)", "values": [{"measurement": "Activity", "setting": "[2]", "result": "inactive"}]}, {"smiles": "COC(=O)C[C@@H]1C(=O)CCC(C)C(=O)O[C@@H]2[C@@H]3[C@@H](OC(C)=O)[C@@]45O[C@@]3(C)COC(=O)c3cccnc3C(C)C(C)C(=O)O[C@@H]([C@H](OC(C)=O)[C@H](OC(C)=O)[C@@]4(COC1=O)[C@@H]2OC(C)=O)[C@]5(C)O", "note": "(some centres undefined) [TRIPTONINE A]", "values": [{"measurement": "selectivity ratio", "setting": "[1]", "result": "> 39.4"}, {"measurement": "EC50", "setting": "[2]", "result": 2.5, "unit": "µg/mL"}]}, {"smiles": "CC(=O)OC[C@]12[C@H](OC(C)=O)[C@H](OC(C)=O)[C@@H]3[C@@H](O)[C@@]14O[C@@]3(C)COC(=O)c1cccnc1CCC(C)C(=O)O[C@@H]([C@H](OC(C)=O)[C@@H]2OC(C)=O)[C@@]4(C)O", "note": "(some centres undefined) [TRIPFORDINE B]", "values": [{"measurement": "IC50", "setting": "A549", "result": "> 4", "unit": "µg/mL"}, {"measurement": "IC50", "setting": "[3]", "result": "> 4", "unit": "µg/mL"}, {"measurement": "IC50", "setting": "A-431", "result": "> 4", "unit": "µg/mL"}, {"measurement": "IC50", "setting": "HCT-8", "result": "> 4", "unit": "µg/mL"}, {"measurement": "IC50", "setting": "LNCaP", "result": "> 4", "unit": "µg/mL"}, {"measurement": "IC50", "setting": "PC-3", "result": "> 4", "unit": "µg/mL"}, {"measurement": "IC50", "setting": "H9", "result": "> 25", "unit": "µg/mL"}, {"measurement": "Activity", "setting": "[2]", "result": "inactive"}]}, {"smiles": "CC(=O)OC[C@]12[C@H](OC(C)=O)[C@H](OC(C)=O)[C@@H]3[C@@H](OC(C)=O)[C@@]14O[C@@]3(C)COC(=O)c1cccnc1C(C)C(C)C(=O)O[C@@H]([C@H](OC(=O)c1ccco1)[C@@H]2OC(C)=O)[C@]4(C)O", "note": "(some centres undefined) [HYPONINE F]", "values": [{"measurement": "selectivity ratio", "setting": "[1]", "result": "> 2.8"}]}, {"smiles": "CC(=O)OC[C@]12[C@H](OC(C)=O)[C@H](OC(C)=O)[C@@H]3[C@@H](O)[C@@]14O[C@@]3(C)COC(=O)c1cnccc1C(C)C(C)C(=O)O[C@@H]([C@H](OC(C)=O)[C@@H]2OC(C)=O)[C@@]4(C)O", "note": "(some centres undefined) [TRIPFORDINE C]", "values": [{"measurement": "IC50", "setting": "A549", "result": "> 4", "unit": "µg/mL"}, {"measurement": "IC50", "setting": "[3]", "result": "> 4", "unit": "µg/mL"}, {"measurement": "IC50", "setting": "A-431", "result": "> 4", "unit": "µg/mL"}, {"measurement": "IC50", "setting": "HCT-8", "result": "> 4", "unit": "µg/mL"}, {"measurement": "IC50", "setting": "LNCaP", "result": "> 4", "unit": "µg/mL"}, {"measurement": "IC50", "setting": "PC-3", "result": "> 4", "unit": "µg/mL"}, {"measurement": "IC50", "setting": "H9", "result": "> 25", "unit": "µg/mL"}, {"measurement": "Activity", "setting": "[2]", "result": "inactive"}]}, {"smiles": "CC(=O)OC[C@]12[C@H](OC(C)=O)[C@H](OC(C)=O)[C@@H]3[C@@H](OC(C)=O)[C@@]14O[C@@]3(C)COC(=O)c1cccnc1CCC(C)C(=O)O[C@@H]([C@H](OC(=O)c1ccco1)[C@@H]2OC(C)=O)[C@]4(C)O", "note": "(some centres undefined)", "values": [{"measurement": "Activity", "setting": "[2]", "result": "inactive"}]}, {"smiles": "CC(=O)OC[C@]12[C@H](OC(C)=O)[C@H](OC(C)=O)[C@@H]3[C@@H](OC(=O)c4ccccc4)[C@@]14O[C@@]3(C)COC(=O)c1cccnc1C(C)C(C)C(=O)O[C@@H]([C@H](OC(C)=O)[C@@H]2OC(C)=O)[C@]4(C)O", "note": "(some centres undefined)", "values": [{"measurement": "EC50", "setting": "[2]", "result": 0.9, "unit": "µg/mL"}]}, {"smiles": "CC(=O)OC[C@]12[C@H](OC(C)=O)[C@H](OC(C)=O)[C@@H]3[C@@H](OC(=O)c4ccccc4)[C@@]14O[C@@]3(C)COC(=O)c1cccnc1C(C)C(C)C(=O)O[C@@H]([C@H](OC(=O)c1cccnc1)[C@@H]2OC(C)=O)[C@]4(C)O", "note": "(some centres undefined)", "values": [{"measurement": "Activity", "setting": "[2]", "result": "inactive"}]}, {"smiles": "CC(=O)OC[C@]12[C@H](OC(C)=O)[C@H](OC(C)=O)[C@@H]3[C@@H](OC(=O)c4ccco4)[C@@]14O[C@@]3(C)COC(=O)c1cccnc1C(C)C(C)C(=O)O[C@@H]([C@H](OC(C)=O)[C@@H]2OC(C)=O)[C@]4(C)O", "note": "(some centres undefined) [HYPONINE A]", "values": [{"measurement": "EC50", "setting": "[2]", "result": 1, "unit": "µg/mL"}]}]}
